The nature of data set [1]: AUC (0 to t) in […] mouse at 100 mg/kg, po after 24 hrs by LC/MS/MS analysis. The format is ADME, organism-based. Also noted: time < 24 hr, dose 100 mg/kg, route oral. Conditions: plasma.
Data set [2] can be described thus: Oral bioavailability in cynomolgus monkey at 5 mg/kg. Type of data set: ADME, organism-based, Macaca fascicularis. The conditions noted are these: in vivo. In a few lines:
(§1)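 Single intravenous and oral doses given as the sodium salt in 5% DMSO/5% Cremophor EL/15% PEG400/15% HPCD/60% water. The iv/po doses were 10/20 mg/kg in mouse, 5.0/10 mg/kg in rat and 2.5/5.0 mg/kg in monkey. Oral AUCinf, iv t1/2 and clearance were also reported.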

Data set [3] can be described thus: Oral bioavailability in […] mouse at 100 mg/kg after 24 hrs by LC/MS/MS analysis. Type of data set: ADME, organism-based. Conditions: in vivo. In a few lines:
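Mouse 24-h exposure study with oral dosing at 100 mg/kg of the free form (not sodium salt). Formulated as a solution of 5% DMSO, 5% Cremophor EL, 15% PEG400, 15% HPCD and 60% water.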

The nature of data set [4]: AUC (0 to t) in […] mouse at 200 mg/kg, po after 24 hrs by LC/MS/MS analysis. Also noted: time < 24 hr, dose 200 mg/kg, route oral. Type of data set: ADME, organism-based. Conditions: plasma.
Data set [5] in a line: Oral bioavailability in Crlj:CD rat at 10 mg/kg. Type of data set: ADME, organism-based. The conditions noted are these: in vivo. In a few lines:
as §1

Data set [6] in a line: Oral bioavailability in BALB-nu/nu mouse at 20 mg/kg. The format is ADME, organism-based. The conditions noted are these: in vivo. In a few lines: as §1
Data set [7] is described as follows: AUC (infinity) in cynomolgus monkey at 5 mg/kg, po. The format is ADME, organism-based, Macaca fascicularis. Further details: time infinity, dose 5 mg/kg, route oral. The conditions noted are these: plasma. In a few lines: (§2)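 The sodium salt was dosed iv and po: mouse 10/20 mg/kg, rat 5.0/10 mg/kg, monkey 2.5/5.0 mg/kg. Vehicle was 5% DMSO/5% Cremophor EL/15% PEG400/15% HPCD/60% water. AUCinf was taken after po dosing; t1/2 was taken after iv dosing.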

Data set [8] is described as follows: AUC (infinity) in Crlj:CD rat at 10 mg/kg, po. The format is ADME, organism-based. Further details: time infinity, dose 10 mg/kg, route oral. Conditions: plasma. In a few lines:
as §2

Data set [9] is described as follows: AUC (infinity) in BALB-nu/nu mouse at 20 mg/kg, po. The format is ADME, organism-based. Further details: time infinity, dose 20 mg/kg, route oral. Conditions: plasma. In a few lines: as §2
Data set [10] concerns Mus musculus. Nature of the data set: AUC (0 to t) in […] mouse assessed as dimethylcarbamic acid 6-chloro-4-methyl-2-oxo-3-[3-(sulfamoylamino)benzyl]-2H-chromen-7-yl ester level at 200 mg/kg, po after 24 hrs by LC/MS/MS analysis. The format is ADME, organism-based, Plasma. Also noted: time < 24 hr, dose 200 mg/kg, route oral. Conditions: in vivo.
The nature of data set [11]: AUC (0 to t) in […] mouse at 50 mg/kg, po after 24 hrs by LC/MS/MS analysis. Type of data set: ADME, organism-based. Further details: time < 24 hr, dose 50 mg/kg, route oral. The conditions noted are these: plasma.

With `Cc1c(Cc2cccc(NS(C)(=O)=O)c2)c(=O)oc2cc(OC(=O)N(C)C)c(Cl)cc12`, in [1], the area under the curve AUC(0-t) (in general, the area under the concentration-time curve up to a stated or last time point) at 24 h came to 41 µM·h.

Regarding `CNS(=O)(=O)Nc1cccc(Cc2c(C)c3cc(Cl)c(OC(=O)N(C)C)cc3oc2=O)c1`, the bioavailability (in general, dose-corrected exposure relative to a reference, in per cent) in [2] was under 5%; in data set [3] it was 10%. Moreover, in data set [1], the AUC(0-t) at 24 h was found to be 17 µM·h.

As to `Cc1c(Cc2cccc(N)c2)c(=O)oc2cc(OC(=O)N(C)C)c(Cl)cc12`, the exposure AUC(0-t) at 24 h in data set [4] was determined as 29 µM·h.

In the case of `Cc1c(Cc2cccc(NS(N)(=O)=O)c2F)c(=O)oc2cc(OC(=O)N(C)C)c(F)cc12`, the figures for the bioavailability in [2], in data set [5] and in data set [6] were 30%, 62% and 51%, respectively. The AUC(0-inf) (as a rule, the area under the concentration-time curve extrapolated to infinity) in data set [7] came to 2.2 µM·h; in data set [8], 6 µM·h; in data set [9] it was 26 µM·h.

As to `COCCNS(=O)(=O)Nc1cccc(Cc2c(C)c3cc(Cl)c(OC(=O)N(C)C)cc3oc2=O)c1`, the AUCt in data set [10] was 14 µM·h. Also, the exposure AUC(0-t) at 24 h in [4] is 9 µM·h.

In data set [3], `CNS(=O)(=O)[N-]c1cccc(Cc2c(C)c3cc(Cl)c(OC(=O)N(C)C)cc3oc2=O)c1.[Na+]` displayed a bioavailability of 31%. This molecule had an AUC(0-t) at 24 h in data set [1] of 51 µM·h.

With `CCS(=O)(=O)Nc1cccc(Cc2c(C)c3cc(Cl)c(OC(=O)N(C)C)cc3oc2=O)c1`, the AUC(0-t) at 24 h in [1] was 30 µM·h.

Consider `Cc1c(Cc2cccc(NS(N)(=O)=O)c2)c(=O)oc2cc(OC(=O)N(C)C)c(Cl)cc12`, for which the exposure AUC(0-t) at 24 h in data set [4] is 70 µM·h.

In turn, `CONS(=O)(=O)Nc1cccc(Cc2c(C)c3cc(Cl)c(OC(=O)N(C)C)cc3oc2=O)c1` came in with an AUC(0-t) at 24 h in data set [1] of 62 µM·h.

For the molecule `Cc1c(Cc2cccc(NS(=O)(=O)NCCC#N)c2)c(=O)oc2cc(OC(=O)N(C)C)c(Cl)cc12`, the AUC(0-t) at 24 h in data set [4] came to 25 µM·h.

In [4], `Cc1c(Cc2cccc(NS(=O)(=O)NCCO)c2)c(=O)oc2cc(OC(=O)N(C)C)c(Cl)cc12` gave an AUC(0-t) at 24 h of 14 µM·h.

`Cc1c(Cc2cccc(NS(=O)(=O)N(C)C)c2)c(=O)oc2cc(OC(=O)N(C)C)c(Cl)cc12` displayed an AUC(0-t) at 24 h in data set [11] of 3 µM·h.

Consider `Cc1c(Cc2cccc(NS(=O)(=O)NCC(F)(F)F)c2)c(=O)oc2cc(OC(=O)N(C)C)c(Cl)cc12`, for which the area under the curve AUC(0-t) at 24 h in data set [1] is 26 µM·h.

For the origin of these results see ChEMBL document CHEMBL3085763, “The sulfamide moiety affords higher inhibitory activity and oral bioavailability to a series of coumarin dual selective RAF/MEK inhibitors” (Bioorg Med Chem Lett, 2013).
